# Results reported in PubChem BioAssay AID504382 (The Scripps Research Institute Molecular Screening Center, 2011).
# In all, about 2,500 compounds went through this assay and about 460 (18%) were called active.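 Rule for the calls: active = mean activation above a cutoff of low control average plus 3 SD from the earlier screen (cut at about 12% in these data); inactive = the rest.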 Not all results are given here.
# Assay: IANBD-channel fluorescence artefacts in buffer – biochemical, artefact control for cardiac RTF calcium sensitizer project, confirmation (AID 504382)
# Details: IANBD fluorescence interference counterscreen, EC20 Ca2+, at 7.2 µM, active compounds read high, scaled: EC20 calcium 0, EC100 calcium 100
# Summary of the method: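 timing = compound incubation 15 min at 25 °C before fluorescence reading | technique = fluorescence at 480 nm excitation, 540 nm emission | evaluation = interference relative to controls | replication = triplicate wells per compound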
row,SMILES,fluorescence artifact activation
1,CCn1nnnc1SCC(=O)N1CCCc2ccccc21,0.01% (inactive)
2,O=C(NCc1cccc(C(F)(F)F)c1)c1cccc(S(=O)(=O)NCc2ccccc2)c1,0.02% (inactive)
3,COc1cc(/C=N\NC(=O)CC(=O)NCCc2ccccc2)ccc1O,0.17% (inactive)
4,COc1ccc(-n2nc3c(N4CCC(C(=O)NCc5ccco5)CC4)nnc(C)c3c2C)cc1,0.15% (inactive)
5,Cc1ccc(C)c(N2CCN(C(=O)CN3C(=S)NC(C)(C)CC3C)CC2)c1 (stereo not drawn),8.59% (inactive)
6,Cc1cc(C)c(C#N)c(Sc2nnnn2-c2ccccc2)n1,11.6% (inactive)
7,N#Cc1c(NC(=O)/C=C/C(=O)O)sc2c1CCN(Cc1ccccc1)C2,0.08% (inactive)
8,COC(=O)c1c(NC(=O)CN2CCN(c3cccc(Cl)c3)CC2)sc(C)c1C,0.21% (inactive)
9,COc1cccc(/C(O)=C/c2nc3ccc(C(=O)NCCc4ccc(Cl)cc4)cc3[nH]c2=O)c1,0.43% (inactive)
10,COc1ccc2c(n1)Sc1nc3ccccc3nc1N2,0.01% (inactive)
11,CCCN1C(=O)/C(=C/C=C2\N(CC)c3ccccc3C2(C)C)SC1=S,0.48% (inactive)
12,CCN(CC)S(=O)(=O)c1ccc2[nH]cc(C(=O)NCCN3CCCCCC3)c(=O)c2c1,14.6% (active)
13,COc1ccccc1-c1nnc(SCc2nc3ccccc3s2)n1C,7.19% (inactive)
14,COc1ccc2[nH]c(C)c(CCN(Cc3cccs3)C(=S)Nc3ccc(F)cc3)c2c1,1.01% (inactive)
15,CCOc1ccccc1N(CC(=O)Nc1ccc(OC)c(OC)c1)S(=O)(=O)c1ccccc1,0.04% (inactive)
16,CCOc1c2ccc(C(=O)NCc3ccc(C)cc3)cc2nn1CCOC,0.08% (inactive)
17,COc1ccc2[nH]c3c(c2c1)CCN1C(=O)C(CC(=O)NCCCn2ccnc2)C[C@H](C(=O)N2CCCCC2)[C@@]31C (stereo partly drawn),-0.02% (inactive)
18,CCCCC1OC2(C)OC(=N)C1(C#N)C(C#N)(C#N)C2c1ccccc1 (stereo not drawn),0.23% (inactive)
19,O=C(O)CSc1nc2ccccc2nc1Cc1ccccc1F,163% (active)
20,COc1ccc(CN2CNc3c(c(=O)n(C)c(=O)n3C)C2)cc1,6.35% (inactive)
21,CCOC(=O)C1=C(C)N(CCCCCC(=O)O)C(=O)NC1c1ccccc1Cl (stereo not drawn),0.06% (inactive)
22,Cc1c(N2C(=O)/C(=C\c3ccc(N(C)C)cc3)N(C)C2=S)c(=O)n(-c2ccccc2)n1C,0.17% (inactive)

row,SMILES,fluorescence artifact activation
1,Cc1nnc(SCC(=O)NC(C)(C)C)n1C1CCCCC1,10.9% (inactive)
2,COc1ccc(CNC(=O)c2cc3c(s2)CS(=O)C3)cc1 (stereo not drawn),0.1% (inactive)
3,COc1ccc(C(=O)N/N=C/c2sc3ccccc3c2O)cc1,1.31% (inactive)
4,NC(=O)CC(NC(=O)Cc1ccc(Cl)cc1)c1ccc(N2CCN(c3ccccn3)CC2)c([N+](=O)[O-])c1 (stereo not drawn),51.4% (active)
5,CCC(CC)NC(=O)Nc1ccccc1C,0.09% (inactive)
6,COc1ccccc1CNc1cc(C)ccc1C,415% (active)
7,O=C(CSc1nc2ncc(Br)cc2[nH]1)c1cccc([N+](=O)[O-])c1,3.54% (inactive)
8,CNc1ccccc1C(C)(C)c1cc(C)[nH]n1,3.66% (inactive)
9,CCC(C)(C)NC(=O)C(c1ccc(F)cc1)N(Cc1ccco1)C(=O)c1cnccn1 (stereo not drawn),18.7% (active)
10,Cc1cc(Cl)ccc1OCC(=O)Nc1nc(-c2cccs2)cs1,0.04% (inactive)
11,CCOc1ccc(C2C(C#N)=C(N)SC(N)=C2C#N)cc1OCC,11.7% (active)
12,O=C(Cc1ccc(NC(=O)C2CCCN(C(=O)C3CCCCC3)C2)cc1)Nc1cccc(C(=O)N2CCCC2)c1 (stereo not drawn),0.41% (inactive)
13,CC(=O)c1cc(NC(=O)c2ccccc2)c(=O)oc1/C=C/N(C)C,0.09% (inactive)
14,CCOC(=O)c1cnc2ccccc2c1Nc1ccc(C(=O)O)cc1,50% (active)
15,C=CCOc1ccc(/C=C2\SC(=Nc3cccnc3)NC2=O)cc1,0.04% (inactive)
16,O=c1[nH][nH]c(C(F)(F)F)c1C=Nc1cccc(Cl)c1,1.19% (inactive)
17,CN1CC=C2C(C#N)=C(N)C(C#N)(C#N)C(CCc3ccccc3)C2C1 (stereo not drawn),12.7% (active)
18,COC(=O)c1c(-c2ccc(OC)c(OC)c2)csc1N,0% (inactive)
19,COc1ccc(C(=O)O)cc1S(=O)(=O)NCCc1ccccn1,0.58% (inactive)
20,Cc1ccc(NC2OC(C(O)CO)C(O)C2O)cc1[N+](=O)[O-] (stereo not drawn),5.79% (inactive)
21,Cc1ccc(/C=C/c2ccc(N(C)C)cc2)[n+](C)c1,1.46% (inactive)
